Experimental data taken from ChEMBL document CHEMBL1140385, “Synthesis and antibacterial activity of 3-substituted-6-(3-ethyl-4-methylanilino)uracils” (J Med Chem, 2005).
pKi: −log10 of the molar value. In brackets after ≈: the same amount, converted by molar mass.

What was measured:
Enterococcus faecium [1] = assay: In vitro minimum inhibitory concentration against Enterococcus fecium upon incubation at 37 degree C for 16 to 24 hr by dissolving in DMSO (1%); format: functional
How it was run: (§1)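 Broth microdilution (modified NCCLS M7-A4). Enterococci grown to log phase in brain-heart infusion broth, seeded at (3-7) × 10⁵ CFU/mL. Compounds 2-fold diluted from DMSO stocks, 20 to 1.25 µg/mL, final 1% DMSO, in duplicate. Incubated 37 °C, 16-24 h, with shaking. OD600 read.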

Enterococcus faecalis = assay: In vitro minimum inhibitory concentration against Enterococcus faecalis upon incubation at 37 degree C for 16 to 24 hr by dissolving in DMSO (1%); format: functional
How it was run: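 Log-phase E. faecalis was grown in brain-heart infusion broth and seeded at (3-7) × 10^5 CFU/mL. Duplicate 2-fold dilutions ran from 20 to 1.25 µg/mL, final 1% DMSO. After 16-24 h at 37 °C with shaking, OD600 was read.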

Staphylococcus aureus [2] = assay: In vitro minimum inhibitory concentration against Staphylococcus aureus upon incubation at 37 degree C for 16 to 24 hr by dissolving in DMSO (1%); format: functional
Enterococcus faecium [3] = assay: In vitro minimum inhibitory concentration against Vancomycin resistant Enterococci faecium upon incubation at 37 degree C for 16 to 24 hr by dissolving in DMSO (1%); format: functional; how it was run: as §1
Staphylococcus aureus [4] = assay: Serum effect on MIC against Staphylococcus aureus (Smith) as ratio of MIC value in presence and absence of 50% fetal calf serum; format: functional
How it was run: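 Broth microdilution MIC was repeated with 50% fetal calf serum added to the growth medium (LB for S. aureus, brain-heart infusion broth for E. faecalis). The inoculum was (3-7) × 10^5 CFU/mL in 1% DMSO, incubated at 37 °C for 16-24 h, and read by OD600. The serum effect is the MIC with serum relative to the MIC without serum.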

Staphylococcus aureus [5] = assay: In vitro minimum inhibitory concentration against Staphylococcus aureus (Smith) upon incubation at 37 degree C for 16 to 24 hr by dissolving in DMSO (1%); format: functional
Staphylococcus aureus [6] = assay: In vitro minimum inhibitory concentration against Methicillin-resistant Staphylococcus aureus upon incubation at 37 degree C for 16 to 24 hr by dissolving in DMSO (1%); format: functional
How it was run: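 Broth microdilution (modified NCCLS M7-A4). Staphylococci grown to log phase in Luria broth, seeded at (3-7) × 10⁵ CFU/mL. Compounds 2-fold diluted from DMSO stocks, 20 to 1.25 µg/mL, final 1% DMSO, in duplicate. Incubated 37 °C, 16-24 h, with shaking. OD600 read.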

Bacillus subtilis = assay: In vitro minimum inhibitory concentration against Bacillus subtilis upon incubation at 37 degree C for 16 to 24 h; format: functional
[7] = molecular target: DNA polymerase III PolC-type (Bacillus subtilis (strain 168), UniProt P13267); assay: Inhibitory concentration against Bacillus subtilis DNA polymerase IIIC using [3H]dTMP 250 pM (30 degree C for 10 min)
How it was run: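 Homogeneous recombinant B. subtilis pol IIIC, 0.025-0.06 units, acted on activated calf thymus DNA with Mg2+, DTT, glycerol, dATP, dCTP, dTTP and [3H]dTTP, without dGTP. Compounds were serially diluted from DMSO. Reactions ran 10 min at 30 °C, were stopped with TCA-pyrophosphate, and the filter-collected precipitate was scintillation counted. Apparent Ki was read directly from this truncated assay; average standard deviation ±44%.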

DNA polymerase III PolC-type, sequence (P13267 whole entry, the tested form may be a part): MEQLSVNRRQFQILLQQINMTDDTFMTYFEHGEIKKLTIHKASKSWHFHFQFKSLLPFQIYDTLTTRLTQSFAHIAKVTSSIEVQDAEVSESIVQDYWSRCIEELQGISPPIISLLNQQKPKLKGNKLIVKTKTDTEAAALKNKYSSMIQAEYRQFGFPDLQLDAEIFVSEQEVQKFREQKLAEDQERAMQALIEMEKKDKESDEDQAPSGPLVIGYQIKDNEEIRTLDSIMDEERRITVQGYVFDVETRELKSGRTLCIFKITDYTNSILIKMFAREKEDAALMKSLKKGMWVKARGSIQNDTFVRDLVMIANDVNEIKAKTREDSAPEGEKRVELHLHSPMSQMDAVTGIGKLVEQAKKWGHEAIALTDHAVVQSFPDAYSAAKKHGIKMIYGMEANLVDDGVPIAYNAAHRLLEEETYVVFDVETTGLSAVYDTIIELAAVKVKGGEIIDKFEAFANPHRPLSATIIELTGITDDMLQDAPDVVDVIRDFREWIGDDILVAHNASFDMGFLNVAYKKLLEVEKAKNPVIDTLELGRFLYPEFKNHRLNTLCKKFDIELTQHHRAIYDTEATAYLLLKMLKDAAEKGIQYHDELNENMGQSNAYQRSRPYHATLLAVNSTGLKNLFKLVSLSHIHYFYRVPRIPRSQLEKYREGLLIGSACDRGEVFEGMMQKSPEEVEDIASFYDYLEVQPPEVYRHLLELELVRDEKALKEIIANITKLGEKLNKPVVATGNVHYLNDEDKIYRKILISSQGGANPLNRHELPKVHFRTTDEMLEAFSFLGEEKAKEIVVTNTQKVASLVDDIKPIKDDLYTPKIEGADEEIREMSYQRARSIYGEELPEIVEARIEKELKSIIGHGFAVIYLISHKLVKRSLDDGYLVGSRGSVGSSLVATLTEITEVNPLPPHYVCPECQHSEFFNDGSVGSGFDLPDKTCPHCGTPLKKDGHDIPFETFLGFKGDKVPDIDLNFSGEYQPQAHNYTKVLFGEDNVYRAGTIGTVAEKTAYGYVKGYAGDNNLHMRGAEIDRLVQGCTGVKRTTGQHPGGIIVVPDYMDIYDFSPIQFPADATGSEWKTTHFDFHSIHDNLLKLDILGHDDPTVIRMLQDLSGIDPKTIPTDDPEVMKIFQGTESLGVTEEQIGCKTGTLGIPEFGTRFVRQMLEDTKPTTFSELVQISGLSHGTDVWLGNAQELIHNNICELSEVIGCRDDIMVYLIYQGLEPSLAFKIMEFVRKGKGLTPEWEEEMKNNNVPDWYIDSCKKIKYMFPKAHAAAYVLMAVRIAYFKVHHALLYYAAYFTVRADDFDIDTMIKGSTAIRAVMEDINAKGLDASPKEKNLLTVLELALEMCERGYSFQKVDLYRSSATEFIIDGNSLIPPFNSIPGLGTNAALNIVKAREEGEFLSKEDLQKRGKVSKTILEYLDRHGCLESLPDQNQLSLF

SMILES | MIC (Enterococcus faecium [1]) [µg/mL] | MIC (Enterococcus faecalis) [µg/mL] | MIC (Staphylococcus aureus [2]) [µg/mL] | MIC (Enterococcus faecium [3]) [µg/mL] | MIC+/MIC- (Staphylococcus aureus [4]) | MIC (Staphylococcus aureus [5]) [µg/mL] | MIC (Staphylococcus aureus [6]) [µg/mL] | MIC (Bacillus subtilis) [µg/mL] | pKi [7]
CCc1cc(Nc2cc(=O)n(CCCCNS(=O)(=O)c3cccs3)c(=O)[nH]2)ccc1C | 2.5 (≈ 5.4 µM) | 5 (≈ 10.8 µM) | > 20 | 5 (≈ 10.8 µM) | 13.7 |  |  |  | 
CCc1cc(Nc2cc(=O)n(CCCCOC(=O)N3CCOCC3)c(=O)[nH]2)ccc1C | 5 (≈ 11.6 µM) | 5 (≈ 11.6 µM) |  | 5 (≈ 11.6 µM) |  | 5 (≈ 11.6 µM) | 10 (≈ 23.2 µM) |  | 
CCc1cc(Nc2cc(=O)n(CCCOC)c(=O)[nH]2)ccc1C | 2.5 (≈ 7.88 µM) | 5 (≈ 15.8 µM) | 2.5 (≈ 7.88 µM) | 2.5 (≈ 7.88 µM) | 4.9 | 2.5 (≈ 7.88 µM) | 2.5 (≈ 7.88 µM) | < 1.25 | 6.92
CCc1cc(Nc2cc(=O)n(CCCCCCCCCCO)c(=O)[nH]2)ccc1C | > 20 | > 20 | > 20 |  |  | > 20 |  | < 1.25 | 7.29
CCc1cc(Nc2cc(=O)n(CCCCN)c(=O)[nH]2)ccc1C.Cl | > 20 | > 20 | 20 |  |  | 10 | > 20 | 20 | 
CCc1cc(Nc2cc(=O)n(CCCCNC(=O)CCl)c(=O)[nH]2)ccc1C | 10 (≈ 25.5 µM) | 5 (≈ 12.7 µM) |  | 5 (≈ 12.7 µM) |  | 5 (≈ 12.7 µM) | 10 (≈ 25.5 µM) |  | 
CCc1cc(Nc2cc(=O)n(CCOC)c(=O)[nH]2)ccc1C | 2.5 (≈ 8.24 µM) | 5 (≈ 16.5 µM) | 2.5 (≈ 8.24 µM) | 2.5 (≈ 8.24 µM) | 6.9 | 2.5 (≈ 8.24 µM) | 5 (≈ 16.5 µM) | < 1.25 | 6.90
CCc1cc(Nc2cc(=O)n(CCCCNC(=O)C3CC3)c(=O)[nH]2)ccc1C |  | 5 (≈ 13 µM) |  | 5 (≈ 13 µM) | 14.9 | 5 (≈ 13 µM) | 20 (≈ 52 µM) |  | 
CCc1cc(Nc2cc(=O)n(CCCCNCCO)c(=O)[nH]2)ccc1C | > 20 | > 20 | > 20 |  |  | > 20 |  | > 20 | 7.55
CCc1cc(Nc2cc(=O)n(CCCCCCCCO)c(=O)[nH]2)ccc1C | 2.5 (≈ 6.69 µM) |  |  | 2.5 (≈ 6.69 µM) | 21.3 |  |  |  | 
CCc1cc(Nc2cc(=O)n(CCCCCCO)c(=O)[nH]2)ccc1C | 5 (≈ 14.5 µM) | 2.5 (≈ 7.24 µM) | 5 (≈ 14.5 µM) |  | 8.7 |  | 5 (≈ 14.5 µM) |  | 
CCc1cc(Nc2cc(=O)n(CCCOC(C)=O)c(=O)[nH]2)ccc1C | 5 (≈ 14.5 µM) | 5 (≈ 14.5 µM) | 3.75 (≈ 10.9 µM) | 3.75 (≈ 10.9 µM) |  | 2.5 (≈ 7.24 µM) | 5 (≈ 14.5 µM) | 0.625 (≈ 1.81 µM) | 6.92
CCc1cc(Nc2cc(=O)n(CCCC(C)=O)c(=O)[nH]2)ccc1C | 5 (≈ 15.2 µM) | 5 (≈ 15.2 µM) |  | 2.5 (≈ 7.59 µM) |  | 2.5 (≈ 7.59 µM) | 5 (≈ 15.2 µM) |  | 
CCc1cc(Nc2cc(=O)n(CCCCN(CCO)CCO)c(=O)[nH]2)ccc1C | > 20 | > 20 | > 20 |  |  | > 20 |  | > 20 | 7.68
CCc1cc(Nc2cc(=O)n(CCCCNS(=O)(=O)c3ccc(C)cc3)c(=O)[nH]2)ccc1C | 5 (≈ 10.6 µM) | 5 (≈ 10.6 µM) | 5 (≈ 10.6 µM) | 5 (≈ 10.6 µM) |  | 5 (≈ 10.6 µM) | > 20 | 5 (≈ 10.6 µM) | 6.64
CCOC(=O)CCCn1c(=O)cc(Nc2ccc(C)c(CC)c2)[nH]c1=O |  | 5 (≈ 13.9 µM) |  | 5 (≈ 13.9 µM) | 10 |  | 5 (≈ 13.9 µM) |  | 
CCc1cc(Nc2cc(=O)n(CCCCC#N)c(=O)[nH]2)ccc1C | 5 (≈ 15.3 µM) | 2.5 (≈ 7.66 µM) | 5 (≈ 15.3 µM) | 5 (≈ 15.3 µM) | 6 |  | 5 (≈ 15.3 µM) |  | 
CCc1cc(Nc2cc(=O)n(CCCC(=O)O)c(=O)[nH]2)ccc1C | 20 (≈ 60.4 µM) | > 20 | 20 (≈ 60.4 µM) | 20 (≈ 60.4 µM) |  |  | > 20 |  | 
CCc1cc(Nc2cc(=O)n(CCCCOC)c(=O)[nH]2)ccc1C | 2.5 (≈ 7.54 µM) | 5 (≈ 15.1 µM) | 5 (≈ 15.1 µM) | 2.5 (≈ 7.54 µM) | 7.4 | 5 (≈ 15.1 µM) | 5 (≈ 15.1 µM) | < 1.25 | 
